From PMC10330157 (Clinical cancer research : an official journal of the …, 2023)
“Also recorded” adds a separate entry of the source.

What was measured:
[1] = system: patients with relapsed or refractory CLL/SLL; test: Phase 1 trial: antitumor response in patients with R/R CLL/SLL; type: in vivo, human
Method in brief: (§1)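 Patients took the oral test compound once daily in 28-day cycles. Disease was assessed at baseline and then every 8 weeks from Cycle 3, using disease-specific scans, bone marrow biopsy/aspirate and hematologic and biochemical labs. MRD was checked in peripheral blood in patients reaching CR. ORR was reported with 95% CI, and missing data were not imputed.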

[2] = system: patients with other hematologic malignancies (NHL, MM, myeloid malignancy, HCL, Castleman disease); test: Phase 1 trial: antitumor response in patients without CLL/SLL; type: in vivo, human
Method in brief: as §1

[3] = Phase 1 first-in-human trial: safety and tolerability; type: in vivo
Method in brief: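 In an open-label, non-randomized dose escalation, the test compound was given orally once daily for 28-day cycles at 20–1,200 mg. Cohorts started as single patients, with intrapatient escalation allowed. The primary endpoints were DLT and MTD. Patients were hospitalized during ramp-up, with oral antihyperuricemic agents and hydration ≥ 72 h before the first dose plus IV hydration. AEs were counted once per patient. The safety population was all patients receiving ≥ 1 dose, analysed descriptively.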

patients with CLL/SLL = test: Absolute lymphocyte count; type: in vivo, human; settings: for Mean decrease in ALC: 23 patients with CLL/SLL
Method in brief: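 Adults with R/R CLL/SLL took the test compound orally once daily in 28-day cycles. ALC was tracked from ramp-up D1 to C1D1 and to C2D1. A subset with baseline mean ALC > 25 × 10³/μL was evaluated separately.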

[4] = Clinical plasma pharmacokinetics; type: in vivo, human
Method in brief: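 Oral test compound was given once daily at doses of 20 to 1,200 mg. Plasma levels were measured by LC-MS/MS (LLOQ 5 ng/mL). Cmax, AUC0-24h and accumulation ratio came from noncompartmental analysis.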

[5] = cited from earlier work
[6] = Castleman disease, evaluable n = 1
[7] = Myeloid malignancy (AML, MDS), evaluable n = 2
[8] = Non-CLL/SLL overall, evaluable n = 28
[9] = single oral administration, 50 mg, 1 subject
[10] = single oral administration, 100 mg, 1 subject
[11] = single oral administration, 200 mg, 2 subjects, Mean ± SD
[12] = single oral administration, 400 mg, 8 subjects, Mean ± SD
[13] = single oral administration, 600 mg, 7 subjects, Mean ± SD
[14] = single oral administration, 800 mg, 7 subjects, Mean ± SD
[15] = single oral administration, 1,000 mg, 6 subjects, Mean ± SD
[16] = single oral administration, 1,200 mg, 6 subjects, Mean ± SD

O=C(NS(=O)(=O)c1ccc(NC[C@H]2COCCO2)c([N+](=O)[O-])c1)c1ccc(N2CCN(CC3=C(c4ccc(Cl)cc4)CC4(CCC4)CC3)CC2)cc1Oc1cnc2[nH]ccc2c1 [lisaftoclax]
ORR in patients with BTKi-intolerant disease ([1]; 4 out of 5 evaluable patients): 80.0%
Best response MR ([1]; CLL/SLL, evaluable n = 22): 0 (0) no. (%)
Best response PD ([1]; CLL/SLL, evaluable n = 22): 0 (0) no. (%)
Best response PR ([1]; CLL/SLL, evaluable n = 22): 14 (63.6) no. (%)
Best response SD ([1]; CLL/SLL, evaluable n = 22): 8 (36.4) no. (%)
ORR ([1]; CLL/SLL, evaluable n = 22): 14 (63.6) no. (%)
PR (ORR) in patients with del(17p)/TP53 mutation ([1]; CLL/SLL, 2/3): 66.7%
PR in patients with IGHV unmutated ([1]; CLL/SLL, 8/10): 80.0%
Patients with ≥ 70% reductions in nodal and/or splenic size ([1]; CLL/SLL, 9 of 21 patients): 42.9%
Patients achieving PR among 4 patients who relapsed to prior BTKi ([1]; after 2 cycles of treatment): 1 patient
Complete response (CR) ([1]; all patients): No patient experienced a CR
Median time to response ([1]; patients with R/R CLL/SLL): 2 (range, 2-8) cycles
Clinical benefit, patients ([2]; 28 evaluable patients without CLL/SLL): 50.0%
Best response MR [2, 6]: 0 (0) no. (%)
Best response PD [2, 6]: 0 (0) no. (%)
Best response PR [2, 6]: 0 (0) no. (%)
Best response SD [2, 6]: 1 (100.0) no. (%)
Clinical benefit rate [2, 6]: 1 (100.0) no. (%)
ORR [2, 6]: 0 (0) no. (%)
Best response MR ([2]; HCL, evaluable n = 1): 0 (0) no. (%)
Best response PD ([2]; HCL, evaluable n = 1): 0 (0) no. (%)
Best response PR ([2]; HCL, evaluable n = 1): 0 (0) no. (%)
Best response SD ([2]; HCL, evaluable n = 1): 1 (100.0) no. (%)
Clinical benefit rate ([2]; HCL, evaluable n = 1): 1 (100.0) no. (%)
ORR ([2]; HCL, evaluable n = 1): 0 (0) no. (%)
Best response PD ([2]; MM, evaluable n = 11): 7 (63.6) no. (%)
Best response SD ([2]; MM, evaluable n = 11): 2 (18.2) no. (%)
Clinical benefit rate ([2]; MM, evaluable n = 11): 4 (36.4) no. (%)
ORR ([2]; MM, evaluable n = 11): 1 (9.1) no. (%)
Best response MR [2, 7]: 0 (0) no. (%)
Best response PD [2, 7]: 2 (100.0) no. (%)
Best response PR [2, 7]: 0 (0) no. (%)
Best response SD [2, 7]: 0 (0) no. (%)
Clinical benefit rate [2, 7]: 0 (0) no. (%)
ORR [2, 7]: 0 (0) no. (%)
Best response PD ([2]; NHL, evaluable n = 13): 5 (38.5) no. (%)
Best response PR ([2]; NHL, evaluable n = 13): 0 (0) no. (%)
Best response SD ([2]; NHL, evaluable n = 13): 7 (53.8) no. (%)
Clinical benefit rate ([2]; NHL, evaluable n = 13): 8 (61.5) no. (%)
ORR ([2]; NHL, evaluable n = 13): 0 (0) no. (%)
Best response MR [2, 8]: 2 (7.1) no. (%)
Best response PD [2, 8]: 14 (50.0) no. (%)
Best response PR [2, 8]: 1 (3.6) no. (%)
Best response SD [2, 8]: 11 (39.3) no. (%)
Clinical benefit rate [2, 8]: 14 (50.0) no. (%)
ORR [2, 8]: 1 (3.6) no. (%)
Grade 3 or 4 treatment-emergent increased lipase, patients ([3]; 23 patients with CLL/SLL): 13.0%
Grade 3 or 4 treatment-emergent neutropenia, patients ([3]; 23 patients with CLL/SLL): 26.1%
Treatment-related neutropenia, patients ([3]; 23 patients with CLL/SLL): 26.1%
Anemia, treatment-emergent adverse event ([3]; N = 52, Grade 3/4): 5 (9.6) no. (%)
Constipation, treatment-emergent adverse event ([3]; N = 52, Grade 3/4): 1 (1.9) no. (%)
Diarrhea, treatment-emergent adverse event ([3]; N = 52, Grade 3/4): 1 (1.9) no. (%)
Fatigue, treatment-emergent adverse event ([3]; N = 52, Grade 3/4): 1 (1.9) no. (%)
Headache, treatment-emergent adverse event ([3]; N = 52, Grade 3/4): 2 (3.8) no. (%)
Hypokalemia, treatment-emergent adverse event ([3]; N = 52, Grade 3/4): 1 (1.9) no. (%)
Nausea, treatment-emergent adverse event ([3]; N = 52, Grade 3/4): 2 (3.8) no. (%)
Neutropenia, treatment-emergent adverse event ([3]; N = 52, Grade 3/4): 11 (21.2) no. (%)
Peripheral edema, treatment-emergent adverse event ([3]; N = 52, Grade 3/4): 2 (3.8) no. (%)
Thrombocytopenia, treatment-emergent adverse event ([3]; N = 52, Grade 3/4): 7 (13.5) no. (%)
Anemia, treatment-emergent adverse event ([3]; N = 52, any grade): 15 (28.8) no. (%)
Arthralgia, treatment-emergent adverse event ([3]; N = 52, any grade): 8 (15.4) no. (%)
Constipation, treatment-emergent adverse event ([3]; N = 52, any grade): 13 (25.0) no. (%)
Diarrhea, treatment-emergent adverse event ([3]; N = 52, any grade): 25 (48.1) no. (%)
Fatigue, treatment-emergent adverse event ([3]; N = 52, any grade): 18 (34.6) no. (%)
Headache, treatment-emergent adverse event ([3]; N = 52, any grade): 11 (21.2) no. (%)
Hypokalemia, treatment-emergent adverse event ([3]; N = 52, any grade): 9 (17.3) no. (%)
Nausea, treatment-emergent adverse event ([3]; N = 52, any grade): 16 (30.8) no. (%)
Neutropenia, treatment-emergent adverse event ([3]; N = 52, any grade): 14 (26.9) no. (%)
Peripheral edema, treatment-emergent adverse event ([3]; N = 52, any grade): 9 (17.3) no. (%)
Thrombocytopenia, treatment-emergent adverse event ([3]; N = 52, any grade): 15 (28.8) no. (%)
Vomiting, treatment-emergent adverse event ([3]; N = 52, any grade): 12 (23.1) no. (%)
Tumor lysis syndrome (TLS), clinical or laboratory ([3]; daily dose ramp-up, doses up to 1,200 mg): no evidence of tumor lysis syndrome; also recorded: no evidence of clinical or laboratory TLS; also recorded: no patient with CLL/SLL in this study has experienced TLS; also recorded: no clinical or laboratory evidence of TLS
Dose-limiting toxicity (DLT) ([3]; doses of up to 1,200 mg): not reached; also recorded: no dose-limiting toxicities
Changes in platelet counts ([3]; in contrast to navitoclax): did not elicit clinically significant changes in platelet counts
Neutropenic sequelae, such as fever and infection ([3]; in vivo): not observed
Maximum tolerated dose (MTD) ([3]; oral once daily, 20 mg to 1,200 mg, 52 patients): not reached
Median time to 50% ALC reduction (patients with CLL/SLL; 5 patients with higher risk of TLS): 3 (range, 2-4) days
Mean decrease in ALC (patients with CLL/SLL; from ramp-up D1 to C1D1): 69.4%
Mean decrease in ALC (patients with CLL/SLL; from ramp-up Day 1 to C2D1 (completion of first cycle)): 92.8%
Steady-state mean (CV%) AUC0-24h ([4]; 400 mg): 10,130 (40%) ng•h/mL
Steady-state mean (CV%) Cmax ([4]; 400 mg): 981 (43%) ng/mL
Accumulation ratio ([4]; multiple oral daily dosing): approximately 1
AUC0-24 [4, 9]: 0.261 µg·h/mL
Cmax [4, 9]: 0.0391 µg/mL
T1/2 [4, 9]: 2.84 h
Tmax [4, 9]: 3 h
AUC0-24 [4, 10]: 1.80 µg·h/mL
Cmax [4, 10]: 0.229 µg/mL
T1/2 [4, 10]: 3.85 h
Tmax [4, 10]: 6 h
AUC0-24 [4, 11]: 2.41 ± 0.37 µg·h/mL
Cmax [4, 11]: 0.294 ± 0.004 µg/mL
T1/2 [4, 11]: 3.84 ± 0.16 h
Tmax ([4]; single oral administration, 200 mg, 2 subjects, Median (range)): 4 (4~4) h
AUC0-24 [4, 12]: 6.85 ± 2.91 µg·h/mL
Cmax [4, 12]: 0.822 ± 0.334 µg/mL
T1/2 [4, 12]: 4.43 ± 0.57 h
Tmax ([4]; single oral administration, 400 mg, 8 subjects, Median (range)): 6 (4~8) h
AUC0-24 [4, 13]: 7.81 ± 2.84 µg·h/mL
Cmax [4, 13]: 0.761 ± 0.298 µg/mL
T1/2 [4, 13]: 4.68 ± 1.03 h
Tmax ([4]; single oral administration, 600 mg, 7 subjects, Median (range)): 6 (4~8) h
AUC0-24 [4, 14]: 7.25 ± 2.24 µg·h/mL
Cmax [4, 14]: 0.982 ± 0.384 µg/mL
T1/2 [4, 14]: 4.34 ± 0.53 h
Tmax ([4]; single oral administration, 800 mg, 7 subjects, Median (range)): 4 (4~6) h
AUC0-24 [4, 15]: 18.3 ± 13.1 µg·h/mL
Cmax [4, 15]: 1.69 ± 1.22 µg/mL
T1/2 [4, 15]: 6.10 ± 1.52 h
Tmax ([4]; single oral administration, 1,000 mg, 6 subjects, Median (range)): 8 (6~8) h
AUC0-24 [4, 16]: 12.3 ± 4.82 µg·h/mL
Cmax [4, 16]: 1.20 ± 0.48 µg/mL
T1/2 [4, 16]: 4.86 ± 1.01 h
Tmax ([4]; single oral administration, 1,200 mg, 6 subjects, Median (range)): 6 (3~8) h

CC1(C)CCC(CN2CCN(c3ccc(C(=O)NS(=O)(=O)c4ccc(NCC5CCOCC5)c([N+](=O)[O-])c4)c(Oc4cnc5[nH]ccc5c4)c3)CC2)=C(c2ccc(Cl)cc2)C1 [venetoclax]
Patients with grade 3/4 neutropenia who may require G-CSF support or dose reductions [5]: ~ 75%
Recipients experiencing infection [5]: 72%
Grade ≥ 2 diarrhea, recipients ([5]; real-world-evidence studies): up to 18%
Grade ≥ 3 neutropenia, recipients ([5]; real-world-evidence studies): up to 47%
Grade ≥ 3 neutropenic fever, recipients ([5]; real-world-evidence studies): up to 13%
Grade ≥ 3 thrombocytopenia, recipients ([5]; real-world-evidence studies): up to 36%
TLS, recipients ([5]; real-world-evidence studies): up to 13.4%
